Experimental findings from ChEMBL document CHEMBL1138619, “Autotaxin structure-activity relationships revealed through lysophosphatidylcholine analogs” (Bioorg Med Chem, 2009) are described below.

What all share (assay type): cell-based
What all share (design): scale not given: the % may be the effect or the level left

Assay [1] deals with Autotaxin (Homo sapiens) (UniProt Q13822). The assay can be described thus: Activity of human autotaxin in human […] cells assessed as effect on enzyme-mediated of FS3 hydrolysis at 0.1 uM. The procedure, abridged: (§1)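 ATX source: serum-free conditioned medium from MDA-MB-435 cells (24-30 h), with 20% ethylene glycol added, concentrated ~10-fold and exchanged into 50 mM Tris pH 7.4. Assay: FS-3 substrate 1 μM final, fatty-acid-free BSA 30 μM, Tris pH 8 buffer with Mg2+, Ca2+, K+ and NaCl. Read fluorescence at ex 485/em 538 nm every 5 min. % inhibition vs vehicle at 1 h, after no-medium background subtraction; mean ± SD, ≥3 wells.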

Assay [2] shares this target. The assay can be described thus: Activity of human autotaxin in human […] cells assessed as effect on enzyme-mediated of FS3 hydrolysis at 1 uM. An outline of the steps: as §1
For assay [3] the target is unchanged. In words: Activity of human autotaxin in human […] cells assessed as effect on enzyme-mediated of FS3 hydrolysis at 10 uM. An outline of the steps: as §1

`CCCCCCCCCCCCCCOP(=O)([O-])CCC[N+](C)(C)C`: the Activity in assay [1] is 94%; in assay [2], 90%; in assay [3], 71%.

Turning to `CCCCCCCCCCCCCCOP(=O)([O-])NCC[N+](C)(C)C`, the Activity in assay [1] was 89%; in assay [2], 90%; in assay [3] it was 75%.

For the molecule `CCCCCCCCCCCCCCCCOP(=O)([O-])CCC[N+](C)(C)C`, the Activity in assay [1] worked out at 97%; in assay [2] it was 94%; in assay [3] it was 91%.

`CCCCCCCCCCC(=O)OC[C@@H](O)COP(=O)([O-])OCC[N+](C)(C)C`: the Activity in assay [1] was 101%; in assay [2], 101%; in assay [3], 85%.

`CCCCCCCCCCCCCCCCCCC(=O)OC[C@@H](O)COP(=O)([O-])OCC[N+](C)(C)C`: the Activity in assay [1] is 111%; in assay [2], 99%; in assay [3], 59%.

With `CCCCCCCCC/C=C/CCCCCCCOP(=O)([O-])NCC[N+](C)(C)C`, the values for the Activity in assay [1], in assay [2] and in assay [3] were 93%, 89% and 74%, respectively.

For the molecule `CCCCCCCCCCCCCCOC[C@H](O)COP(=O)([O-])CCC[N+](C)(C)C`, the Activity came out at 97% in assay [1], 95% in assay [2] and 80% in assay [3].

In the case of `CCCCCCCCCCCCCCCCCCOC[C@H](O)COP(=O)([O-])CCC[N+](C)(C)C`, the Activity was 78% in assay [1], 77% in assay [2] and 68% in assay [3].

Regarding `CCCCCCCCCCCCCCCCCCC(=O)OC[C@@H](O)COP(=O)(O)O`, the Activity in assay [1] came out at 89%; in assay [2], 74%; in assay [3], 36%.

In the case of `CCCCCCCC/C=C\CCCCCCCCOP(=O)(O)OCC[N+](C)(C)C`, the Activity amounted to 101% in assay [1], 100% in assay [2] and 79% in assay [3].

Consider `CCCCCCCCC(=O)OC[C@@H](O)COP(=O)([O-])OCC[N+](C)(C)C`, for which the results for the Activity in assay [1], in assay [2] and in assay [3] were 94%, 81% and 101%, respectively.

As to `CCCCCCCC/C=C\CCCCCCCCOP(=O)([O-])OCC[N+](C)(C)C`, the Activity in assay [1] came to 105%; in assay [2] it was 59%; in assay [3] it was 8%.

Consider `CCCCCCCCCCOC[C@@H](O)COP(=O)([O-])CCC[N+](C)(C)C`, for which the Activity worked out at 101% in assay [1], 95% in assay [2] and 103% in assay [3].

As to `CCCCCCCCC/C=C/CCCCCCCC(=O)OC[C@@H](O)COP(=O)([O-])OCC[N+](C)(C)C`, the Activity in assay [1] came to 92%; in assay [2], 55%; in assay [3] it was 17%.

Turning to `CCCCCCCCCCCCCCCCCCOP(=O)([O-])OCC[N+](C)(C)C`, the Activity in assay [1] was 114%; in assay [2] it was 116%; in assay [3], 102%.

On to `CCCCCCCCCCCCCCCCC(=O)OC[C@@H](O)COP(=O)(O)O`, for which the results for the Activity in assay [1], in assay [2] and in assay [3] were 74%, 49% and 5%, respectively.

As to `CCCCCCCCCCCCCCCCOP(=O)([O-])NCC[N+](C)(C)C`, the Activity turned out to be 81% in assay [1], 81% in assay [2] and 77% in assay [3].

Turning to `CCCCCCCCCCCCOC[C@@H](O)COP(=O)([O-])CCC[N+](C)(C)C`, the Activity stood at 99% in assay [1], 96% in assay [2] and 89% in assay [3].

Regarding `CCCCCCCCCCOC[C@H](O)COP(=O)([O-])CCC[N+](C)(C)C`, the Activity in assay [1] was 97%; in assay [2], 96%; in assay [3], 89%.

As for `CCCCCCC(=O)OC[C@@H](O)COP(=O)([O-])OCC[N+](C)(C)C`, the Activity was found to be 104% in assay [1], 100% in assay [2] and 97% in assay [3].

For `CCCCCCCCCCCCCCCCCCOC[C@@H](O)COP(=O)([O-])CCC[N+](C)(C)C`, the Activity came to 81% in assay [1], 89% in assay [2] and 76% in assay [3].

As for `CCCCCCCCCCCCOC[C@H](O)COP(=O)([O-])CCC[N+](C)(C)C`, the Activity is 98% in assay [1], 95% in assay [2] and 87% in assay [3].

Turning to `CCCCCCCCCCCCCCCCOC[C@H](O)COP(=O)([O-])CCC[N+](C)(C)C`, the Activity in assay [1] was determined as 82%; in assay [2] it was 86%; in assay [3], 76%.

Take `CCCCCCCCCCCCCCOP(=O)([O-])OCC[N+](C)(C)C`: the Activity in assay [1] turned out to be 110%; in assay [2], 112%; in assay [3], 91%.

In the case of `CCCCCCCCCCCCCCCCCCP(=O)([O-])OCC[N+](C)(C)C`, the results for the Activity in assay [1], in assay [2] and in assay [3] were 110%, 96% and 44%, respectively.

As for `CCCCCCCCCCCCCCCCOC[C@@H](O)COP(=O)([O-])CCC[N+](C)(C)C`, the Activity was determined as 83% in assay [1], 82% in assay [2] and 72% in assay [3].

For the molecule `CCCCCCCCCCCCCCCCCCCOC[C@@H](O)COP(=O)([O-])OCC[N+](C)(C)C`, the Activity in assay [1] amounted to 92%; in assay [2] it was 86%; in assay [3], 44%.

As to `CCCCCCCCCCCCCCCCOP(=O)([O-])OCC[N+](C)(C)C`, the Activity in assay [1] was 114%; in assay [2], 113%; in assay [3], 92%.

As to `CCCCCCCCCCCCC(=O)OC[C@@H](O)COP(=O)([O-])OCC[N+](C)(C)C`, the Activity in assay [1] stood at 102%; in assay [2] it was 97%; in assay [3] it was 66%.

Turning to `CCCCCCCCCCCCCCCCC(=O)OC[C@@H](O)COP(=O)([O-])OCC[N+](C)(C)C`, the Activity in assay [1] is 109%; in assay [2], 89%; in assay [3] it was 36%.

Take `CCCCCCCCCCCCCCCCCCOP(=O)([O-])NCC[N+](C)(C)C`: the Activity was found to be 86% in assay [1], 74% in assay [2] and 29% in assay [3].

Take `CCCCCCCCC/C=C/CCCCCCCC(=O)OC[C@@H](O)COP(=O)(O)O`: the Activity came to 90% in assay [1], 23% in assay [2] and 2% in assay [3].

As to `CCCCCCCCCCCCCCCCCOC[C@@H](O)COP(=O)([O-])OCC[N+](C)(C)C`, the Activity was 100% in assay [1], 89% in assay [2] and 49% in assay [3].

With `CCCCCCCCCCCCCCC(=O)OC[C@@H](O)COP(=O)([O-])OCC[N+](C)(C)C`, the Activity in assay [1] was 72%; in assay [2], 80%; in assay [3], 36%.

As for `CCCCCCCCCCCCCCOC[C@@H](O)COP(=O)([O-])CCC[N+](C)(C)C`, the Activity was found to be 98% in assay [1], 85% in assay [2] and 76% in assay [3].
